Measured values published in ChEMBL document CHEMBL4316604, “Discovery of Isaindigotone Derivatives as Novel Bloom's Syndrome Protein (BLM) Helicase Inhibitors That Disrupt the BLM/DNA Interactions and Regulate the Homologous Recombination Repair” (J Med Chem, 2019).
Activity calls are given as the source filed them. No cut-off for these calls is given here.

What was measured:
[1] = target: T1, RecQ-like DNA helicase BLM (Homo sapiens, UniProt P54132); test: Inhibition of His-tagged BLM (unknown origin) expressed in Escherichia coli BL21 (DE3) assessed as reduction in BLM helicase unwinding activity at 10 uM using 5'-biotin labeled forked-DNA as substrate after 1 hr by PAGE analysis
In short: (§1)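 BLM642-1296 (His-tagged, E. coli BL21(DE3)) preincubated with ligand (1.0, 10, 50 μM; ≤1% DMSO) for 1 h at 4 °C. Reaction: 8 nM annealed 5′-biotin duplex forked DNA, 32 nM BLM, 2 mM ATP, 0.1% BSA, 1 h.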

[2] = target: T1, RecQ-like DNA helicase BLM; test: Inhibition of His-tagged BLM (unknown origin) expressed in Escherichia coli BL21 (DE3) assessed as reduction in BLM helicase unwinding activity at 50 uM using 5'-biotin labeled forked-DNA as substrate after 1 hr by PAGE analysis; in short: as §1
[3] = target: T1, RecQ-like DNA helicase BLM; test: Inhibition of His-tagged BLM (unknown origin) expressed in Escherichia coli BL21 (DE3) assessed as reduction in BLM helicase unwinding activity at 1 uM using 5'-biotin labeled forked-DNA as substrate after 1 hr by PAGE analysis; in short: as §1
[4] = target: T1, RecQ-like DNA helicase BLM; test: Inhibition of BLM in human HCT116 cells assessed as induction of HRR up-regulation after 24 hrs by GFP-based flow cytometry; type: cell-based
In short: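 HCT116 cells (2×10^5) co-transfected with DR-GFP HRR reporter and I-SceI plasmid; 24 h later treated with 0–2 μM ligand (reference 0–50 μM); BLM siRNA knockdown where stated. GFP-positive cells counted by flow cytometry and normalised to untreated; triplicate, mean ± SD.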

[5] = target: T1, RecQ-like DNA helicase BLM; details: 50 uM

T1 sequence (P54132 whole entry): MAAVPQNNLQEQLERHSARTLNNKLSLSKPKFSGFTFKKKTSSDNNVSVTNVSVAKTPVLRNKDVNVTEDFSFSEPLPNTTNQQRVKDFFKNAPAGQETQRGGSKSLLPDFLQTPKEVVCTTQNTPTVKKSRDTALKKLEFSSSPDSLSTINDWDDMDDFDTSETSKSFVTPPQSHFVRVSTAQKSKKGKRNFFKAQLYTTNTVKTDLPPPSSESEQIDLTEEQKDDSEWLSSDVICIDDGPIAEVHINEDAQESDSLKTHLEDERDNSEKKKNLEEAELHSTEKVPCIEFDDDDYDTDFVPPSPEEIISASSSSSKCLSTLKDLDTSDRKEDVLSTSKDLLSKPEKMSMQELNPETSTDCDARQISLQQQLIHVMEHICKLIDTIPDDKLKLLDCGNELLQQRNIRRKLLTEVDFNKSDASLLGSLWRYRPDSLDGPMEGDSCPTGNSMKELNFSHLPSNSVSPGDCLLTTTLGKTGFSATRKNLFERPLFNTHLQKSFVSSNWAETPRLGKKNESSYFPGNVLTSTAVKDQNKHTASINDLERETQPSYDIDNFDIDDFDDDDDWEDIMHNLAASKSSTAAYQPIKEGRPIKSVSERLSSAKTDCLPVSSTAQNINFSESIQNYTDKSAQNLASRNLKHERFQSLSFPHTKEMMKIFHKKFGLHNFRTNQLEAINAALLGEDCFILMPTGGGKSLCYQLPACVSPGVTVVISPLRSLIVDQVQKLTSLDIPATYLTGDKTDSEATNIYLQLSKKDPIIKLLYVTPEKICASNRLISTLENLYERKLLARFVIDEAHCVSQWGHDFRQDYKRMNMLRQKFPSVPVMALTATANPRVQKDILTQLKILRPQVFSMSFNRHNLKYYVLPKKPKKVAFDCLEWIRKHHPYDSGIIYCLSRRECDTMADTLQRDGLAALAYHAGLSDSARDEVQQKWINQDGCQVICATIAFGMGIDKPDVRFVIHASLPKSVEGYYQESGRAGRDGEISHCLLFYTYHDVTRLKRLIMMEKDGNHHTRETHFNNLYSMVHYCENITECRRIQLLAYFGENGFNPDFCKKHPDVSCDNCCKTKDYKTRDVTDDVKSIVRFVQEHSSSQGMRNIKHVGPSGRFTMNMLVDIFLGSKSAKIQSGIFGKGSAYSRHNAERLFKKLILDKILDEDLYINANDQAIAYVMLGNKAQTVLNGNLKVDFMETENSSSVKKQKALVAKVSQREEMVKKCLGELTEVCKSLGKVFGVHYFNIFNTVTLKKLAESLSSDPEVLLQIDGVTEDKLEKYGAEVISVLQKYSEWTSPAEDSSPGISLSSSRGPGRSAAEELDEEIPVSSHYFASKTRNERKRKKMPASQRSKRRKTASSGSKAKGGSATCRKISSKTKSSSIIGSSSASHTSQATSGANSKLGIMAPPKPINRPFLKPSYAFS

Row | inhibition [1] | inhibition [2] | inhibition [3] | EC [4] [µM] | inhibition [5] | Structure (SMILES)
1 | Active | Active | Active | – | – | CCN(CC)CCCNc1cc2nc3n(c(=O)c2cc1F)CC/C3=C\c1ccc(CC(C)C)cc1
2 | Active | Active | Active | 50 | inactive | O=C(Nc1ccc(F)c(C(F)(F)F)c1)Nc1nnc(-c2ccncc2)s1
3 | Active | Active | Active | – | – | CCN(CC)CCCNc1cc2nc3n(c(=O)c2cc1F)CC/C3=C\c1ccc(C(F)(F)F)cc1
4 | Active | Active | Active | – | – | CCN(CC)CCCNc1cc2nc3n(c(=O)c2cc1F)CC/C3=C\c1ccc(C(C)(C)C)cc1
